The source made the active and inactive calls. No cut-off for these calls is given here.
Columns and labels:
[1] = tested on: Cyclin-dependent kinase 5/p25 (Homo sapiens); assay: Inhibition of human recombinant CDK5/p25 at 10 uM
[2] = molecular target: T1, Dual specificity tyrosine-phosphorylation-regulated kinase 2 (Homo sapiens) (UniProt Q92630); assay: Inhibition of human recombinant GST-tagged DYRK2 using […] as substrate and [gamma32]-ATP at 10 uM after 30 mins by scintillation counting
T1 sequence (whole entry): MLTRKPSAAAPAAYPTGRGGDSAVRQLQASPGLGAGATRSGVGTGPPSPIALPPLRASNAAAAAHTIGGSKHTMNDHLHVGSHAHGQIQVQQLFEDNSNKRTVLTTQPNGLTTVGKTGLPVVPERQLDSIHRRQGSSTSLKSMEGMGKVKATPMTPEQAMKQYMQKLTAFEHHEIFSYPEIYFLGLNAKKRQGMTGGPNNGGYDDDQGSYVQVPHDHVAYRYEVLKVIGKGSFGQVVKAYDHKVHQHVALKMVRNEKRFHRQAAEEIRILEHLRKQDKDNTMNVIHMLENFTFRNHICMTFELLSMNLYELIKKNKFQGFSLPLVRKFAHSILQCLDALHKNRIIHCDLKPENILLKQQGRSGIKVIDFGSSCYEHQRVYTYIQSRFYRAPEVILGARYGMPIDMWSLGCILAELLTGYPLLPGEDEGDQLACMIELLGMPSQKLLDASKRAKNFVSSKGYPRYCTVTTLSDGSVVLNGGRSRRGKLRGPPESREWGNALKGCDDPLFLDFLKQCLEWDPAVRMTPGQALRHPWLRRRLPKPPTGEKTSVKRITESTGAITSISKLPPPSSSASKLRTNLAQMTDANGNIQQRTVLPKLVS
Summary of the method: (§1)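 GST fusion kinases expressed in E. coli and purified on glutathione-agarose; DYRK1A is rat, DYRK2 is human. Assay buffer A (25 mM Tris-HCl pH 7.5, 10 mM MgCl2, 1 mM EGTA, 1 mM DTT, 50 μg/mL heparin) plus 0.15 mg/mL BSA. Woodtide 1.5 μg/assay with 15 μM [γ-33P]ATP, 30 min at 30 C. Product captured on P81 paper, washed in 1% phosphoric acid, scintillation counted. Activity expressed as percent of uninhibited control.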

[3] = molecular target: Dual specificity protein kinase CLK3 (Mus musculus) (UniProt O35492); assay: Inhibition of mouse recombinant GST-tagged CLK3 using GRSRSRSRSRSR as substrate at 10 uM
Summary of the method: (§2)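 Mouse GST-fusion CLK1 or CLK3 expressed in E. coli. Assay buffer A (Tris-HCl pH 7.5, MgCl2, EGTA, DTT, heparin) plus 0.15 mg/mL BSA. RS peptide 1 μg/assay, 15 μM ATP final, 30 C. Blank subtracted; activity expressed as percent of activity without inhibitor. DMSO controls. Concentration range up to 10 μM.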

[4] = molecular target: T2, Serine/threonine-protein kinase pim-1 (Homo sapiens, UniProt P11309); assay: Inhibition of human recombinant Pim1
Summary of the method: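 Kinase assayed in buffer C (25 mM Mops pH 7.2, 60 mM beta-glycerophosphate, 30 mM p-nitrophenylphosphate, 15 mM MgCl2, 5 mM EGTA, 1 mM DTT, 0.1 mM vanadate) with 1 mg/mL histone H1. DMSO controls.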
Target sequence in this assay (P11309 whole entry): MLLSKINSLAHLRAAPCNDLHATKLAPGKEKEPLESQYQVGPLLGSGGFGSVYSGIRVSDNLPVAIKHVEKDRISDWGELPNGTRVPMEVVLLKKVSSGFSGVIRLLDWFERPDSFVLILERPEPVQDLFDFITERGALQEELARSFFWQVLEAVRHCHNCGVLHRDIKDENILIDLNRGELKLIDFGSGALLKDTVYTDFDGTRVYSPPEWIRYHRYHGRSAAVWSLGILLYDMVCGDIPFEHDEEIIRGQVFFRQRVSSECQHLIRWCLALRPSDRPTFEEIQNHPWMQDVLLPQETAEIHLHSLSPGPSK

[5] = molecular target: Dual specificity protein kinase CLK1 (Mus musculus) (UniProt P22518); assay: Inhibition of mouse recombinant GST-tagged CLK1 using GRSRSRSRSRSR as substrate at 10 uM
Summary of the method: as §2

[6] = species: Sus scrofa; assay: Inhibition of pig brain CK1 delta/epsilon using RRKHAAIGpSAYSITA as substrate at 10 uM
Summary of the method: (§3)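 Native CK1δ/ε from porcine brain, assayed in 3-fold diluted buffer C with 25 μM CKS peptide substrate. 15 μM ATP final, 30 C. Activity is percent of uninhibited control after blank subtraction, with DMSO controls. Inhibitor tested over a range of concentrations up to 10 μM.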

[7] = molecular target: Dual specificity tyrosine-phosphorylation-regulated kinase 1A (Rattus norvegicus) (UniProt Q63470); assay: Inhibition of rat recombinant GST-tagged DYRK1A using KKISGRLSPIMTEQ as substrate and [gamma32]-ATP at 10 uM after 30 mins by scintillation counting
Summary of the method: as §1

[8] = molecular target: Cyclin-dependent kinase 5/CDK5 activator 1 (Homo sapiens) (UniProt Q00535+Q15078); assay: Inhibition of human recombinant CDK5/p25 at 10 uM; assay type: protein-complex assay
Summary of the method: (§4)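 Kinase assayed in buffer C (25 mM Mops pH 7.2, 60 mM beta-glycerophosphate, 30 mM p-nitrophenylphosphate, 15 mM MgCl2, 5 mM EGTA, 1 mM DTT, 0.1 mM vanadate) with 1 mg/mL histone H1. 15 μM ATP final, 30 C. Activity is percent of activity without inhibitor, after blank subtraction. DMSO controls.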

[9] = molecular target: Dual specificity protein kinase CLK3 (Mus musculus, UniProt O35492); assay: Inhibition of mouse recombinant GST-tagged CLK3 using GRSRSRSRSRSR as substrate
Summary of the method: as §2

[10] = molecular target: Dual specificity protein kinase CLK1 (Mus musculus, UniProt P22518); assay: Inhibition of mouse recombinant GST-tagged CLK1 using GRSRSRSRSRSR as substrate
Summary of the method: as §2

[11] = Inhibition of pig brain CK1 delta/epsilon using RRKHAAIGpSAYSITA as substrate; design: species or system Sus scrofa
Summary of the method: as §3

[12] = molecular target: Dual specificity tyrosine-phosphorylation-regulated kinase 1A (Rattus norvegicus, UniProt Q63470); assay: Inhibition of rat recombinant GST-tagged DYRK1A using KKISGRLSPIMTEQ as substrate and [gamma32]-ATP after 30 mins by scintillation counting
Summary of the method: as §1, with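 “BSA.” for “BSA. Woodtide 1.5 μg/assay with 15 μM [γ-33P]ATP, 30 min at 30 C.”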

[13] = molecular target: Dual specificity protein kinase CLK1 (Homo sapiens) (UniProt P49759); assay: Inhibition of CLK1 transfected in human HeLa cells assessed as increase in exon inclusion ratio after 24 hrs by RT-PCR analysis; assay type: cell-based
Summary of the method: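 HeLa cells were transfected with […], with kinase-dead CLK1/K190R as comparator. Inhibitors at varying doses were added 3 h post-transfection, with 0.5% DMSO final in all cultures. Cells were harvested 24 h post-transfection, total RNA was extracted, and E1A splicing products were analysed by RT-PCR. Isoform molar ratios were measured by Bioanalyzer to give the exon inclusion ratio. Three independent samples were used.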

[14] = molecular target: T3, Dual specificity tyrosine-phosphorylation-regulated kinase 2 (Homo sapiens, UniProt Q92630); assay: Inhibition of human recombinant GST-tagged DYRK2 using KKISGRLSPIMTEQ as substrate and [gamma32]-ATP after 30 mins by scintillation counting
T3 sequence (Q92630 whole entry): T1 sequence (whole entry)
Summary of the method: as §1, with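 “BSA.” for “BSA. Woodtide 1.5 μg/assay with 15 μM [γ-33P]ATP, 30 min at 30 C.”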

[15] = molecular target: Glycogen synthase kinase-3 (Sus scrofa, UniProt B2LUN4+I6LNT8); assay: Inhibition of pig brain GSK-3alpha/beta using YRRAAVPPSPSLSRHSSPHQSpEDEEE as substrate
Summary of the method: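 Compounds were tested at various concentrations, the highest being 10 μM, with DMSO dilution controls. Blanks were subtracted and activity was expressed as percent of the uninhibited maximum.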

[16] = molecular target: Glycogen synthase kinase-3 alpha/beta (Sus scrofa); assay: Inhibition of pig brain GSK-3alpha/beta
[17] = molecular target: T2, Serine/threonine-protein kinase pim-1; assay: Inhibition of human recombinant Pim1 at 10 uM
Summary of the method: as §4
Target sequence in this assay (P11309 whole entry, looked up): as the sequence (P11309 whole entry) above

Sequence of Dual specificity protein kinase CLK1 (Mus musculus) (P22518 whole entry, looked up): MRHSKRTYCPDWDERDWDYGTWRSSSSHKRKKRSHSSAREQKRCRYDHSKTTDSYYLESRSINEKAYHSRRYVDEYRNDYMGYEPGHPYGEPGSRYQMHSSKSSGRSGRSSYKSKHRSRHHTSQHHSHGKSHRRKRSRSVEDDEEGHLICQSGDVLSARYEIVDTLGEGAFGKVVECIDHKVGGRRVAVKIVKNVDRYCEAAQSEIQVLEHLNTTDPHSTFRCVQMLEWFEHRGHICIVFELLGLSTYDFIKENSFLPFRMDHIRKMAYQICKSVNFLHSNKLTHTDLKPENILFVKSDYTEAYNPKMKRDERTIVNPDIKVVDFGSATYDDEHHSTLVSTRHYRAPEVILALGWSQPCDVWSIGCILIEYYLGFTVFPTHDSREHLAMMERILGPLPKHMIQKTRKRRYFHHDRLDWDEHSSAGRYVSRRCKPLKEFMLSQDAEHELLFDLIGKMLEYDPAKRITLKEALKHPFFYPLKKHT
Sequence of Dual specificity protein kinase CLK1 (P22518 whole entry): as the sequence (P22518 whole entry, looked up) above
Sequence of Dual specificity protein kinase CLK3 (Mus musculus) (O35492 whole entry, the tested form may be a part): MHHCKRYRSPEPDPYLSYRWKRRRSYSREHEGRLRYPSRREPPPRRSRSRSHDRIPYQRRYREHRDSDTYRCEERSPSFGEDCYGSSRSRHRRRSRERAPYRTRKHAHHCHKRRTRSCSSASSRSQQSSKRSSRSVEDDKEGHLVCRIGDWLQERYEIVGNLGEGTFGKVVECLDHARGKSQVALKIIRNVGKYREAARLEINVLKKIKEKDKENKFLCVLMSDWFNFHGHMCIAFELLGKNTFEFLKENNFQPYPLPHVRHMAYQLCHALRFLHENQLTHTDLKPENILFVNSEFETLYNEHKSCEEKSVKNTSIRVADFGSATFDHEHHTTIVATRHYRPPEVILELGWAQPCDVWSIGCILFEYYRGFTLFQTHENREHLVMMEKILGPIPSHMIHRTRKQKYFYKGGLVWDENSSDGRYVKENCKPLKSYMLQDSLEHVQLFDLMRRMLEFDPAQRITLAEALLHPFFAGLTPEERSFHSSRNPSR
Sequence of Dual specificity protein kinase CLK3 (O35492 whole entry): as the sequence (O35492 whole entry, the tested form may be a part) above
Sequence of Cyclin-dependent kinase 5/CDK5 activator 1 (Homo sapiens) (Q00535 whole entry): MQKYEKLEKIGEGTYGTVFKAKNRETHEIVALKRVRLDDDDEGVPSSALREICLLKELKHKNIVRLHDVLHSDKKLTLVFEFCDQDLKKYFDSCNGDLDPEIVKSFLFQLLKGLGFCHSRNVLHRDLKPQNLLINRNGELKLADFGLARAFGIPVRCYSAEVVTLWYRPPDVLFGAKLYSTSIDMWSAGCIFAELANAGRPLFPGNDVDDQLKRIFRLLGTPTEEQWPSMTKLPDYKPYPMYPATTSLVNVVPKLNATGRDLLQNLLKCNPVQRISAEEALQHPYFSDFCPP
Sequence of Cyclin-dependent kinase 5/CDK5 activator 1 (Homo sapiens) (Q15078 99-307 partner limits assumed): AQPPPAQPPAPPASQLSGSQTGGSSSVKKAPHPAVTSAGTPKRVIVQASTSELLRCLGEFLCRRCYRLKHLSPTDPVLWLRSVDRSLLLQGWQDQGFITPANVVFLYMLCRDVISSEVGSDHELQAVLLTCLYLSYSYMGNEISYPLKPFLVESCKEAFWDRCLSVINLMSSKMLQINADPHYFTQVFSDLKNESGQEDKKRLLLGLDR
Sequence of Dual specificity protein kinase CLK1 (Homo sapiens) (P49759 whole entry, looked up, canonical isoform): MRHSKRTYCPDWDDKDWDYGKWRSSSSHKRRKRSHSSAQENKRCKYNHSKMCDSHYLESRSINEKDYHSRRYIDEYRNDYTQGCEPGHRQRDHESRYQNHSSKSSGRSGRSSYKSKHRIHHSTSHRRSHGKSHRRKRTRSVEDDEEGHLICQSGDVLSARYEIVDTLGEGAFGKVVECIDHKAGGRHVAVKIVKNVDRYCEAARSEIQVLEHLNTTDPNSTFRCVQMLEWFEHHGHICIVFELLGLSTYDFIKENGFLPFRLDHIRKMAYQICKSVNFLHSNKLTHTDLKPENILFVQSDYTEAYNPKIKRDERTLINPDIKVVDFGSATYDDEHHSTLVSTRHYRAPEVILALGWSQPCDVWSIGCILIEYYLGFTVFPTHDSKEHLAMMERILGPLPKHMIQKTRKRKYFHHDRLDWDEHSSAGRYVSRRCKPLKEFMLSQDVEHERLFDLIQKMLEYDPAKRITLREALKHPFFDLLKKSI

Structure (SMILES) | inhibition [1] | IC50 [4] [nM] | inhibition [6] | inhibition [8] | IC50 [9] [nM] | IC50 [10] [nM] | IC50 [12] [nM] | IC50 [14] [nM] | further results
CCCNC1=N/C(=C\c2ccccc2)C(=O)N1C | inactive | > 10000 | inactive | inactive |  |  |  |  | inhibition [2]: inactive; inhibition [3]: inactive; inhibition [5]: inactive; inhibition [7]: inactive
CN1C(=O)/C(=C/c2ccc3c(c2)OCO3)N=C1Nc1ccc2c(c1)OCCO2 |  | 2200 |  |  | 3600 | 220 | 220 |  | IC50 [11]: > 10000 nM
CC[C@H](CO)Nc1nc(NCc2ccccc2)c2ncn(C(C)C)c2n1 |  |  |  |  |  |  |  |  | increase in exon inclusion ratio [13]: inactive
CCCNC1=N/C(=C\c2ccc3c(c2)OCO3)C(=O)N1c1ccccc1 |  | > 10000 | inactive | inactive | > 10000 | > 10000 | > 10000 | > 10000 | 
CN1C(=O)/C(=C/c2ccc3c(c2)OCO3)N=C1N [LEUCETTAMINE B] |  | > 10000 |  |  | 6400 | 400 | 2800 | 1500 | IC50 [15]: > 10000 nM; IC50 [11]: > 10000 nM
CCCNC1=N/C(=C\c2ccccc2O)C(=O)N1C | inactive | > 10000 | inactive | inactive | > 10000 | > 10000 |  | > 10000 | 
CCCNC1=N/C(=C\c2cc(OC)c(OC)c(OC)c2)C(=O)N1C | inactive | > 10000 | inactive | inactive |  | > 10000 |  | > 10000 | inhibition [3]: inactive; inhibition [7]: inactive
COc1ccc2c(c1)[nH]c1c(C)nccc12 |  |  |  |  |  |  |  |  | increase in exon inclusion ratio [13]: Dose-dependent effect
COc1ccc(NC2=N/C(=C\c3ccc4c(c3)OCO4)C(=O)N2C)cc1 | inactive | 4100 | inactive |  | > 10000 | 450 | 240 | 510 | IC50 [16]: 700 nM
CCCNC1=N/C(=C\c2ccc3c(c2)OC(F)(F)O3)C(=O)N1C | inactive | > 10000 | inactive | inactive |  |  |  |  | inhibition [2]: inactive; inhibition [3]: inactive; inhibition [5]: inactive; inhibition [7]: inactive
CCCNC1=N/C(=C\c2ccc(Br)cc2)C(=O)N1C |  |  | inactive | inactive | 8800 |  |  |  | inhibition [2]: inactive; inhibition [17]: inactive; inhibition [5]: inactive
CCNC1=N/C(=C\c2ccc3c(c2)OCO3)C(=O)N1 | inactive | 3100 | inactive |  | 3700 | 400 | 410 | 160 | IC50 [16]: 2400 nM
CN1C(=O)/C(=C/c2ccc3c(c2)OCO3)N=C1NCC1CC1 |  | 2100 |  |  | 510 | 130 | 200 | 340 | IC50 [11]: > 10000 nM
CCN1/C(=C/C(C)=O)Sc2ccc(OC)cc21 |  |  |  |  |  |  |  |  | increase in exon inclusion ratio [13]: Dose-dependent effect
CCCNC1=N/C(=C\c2ccc3c(c2)OCO3)C(=O)N1CCC |  | > 10000 | inactive | inactive |  |  | > 10000 | 2100 | inhibition [3]: inactive; inhibition [5]: inactive
